The test system of data set [1] is Staphylococcus epidermidis. In words: Antimicrobial activity against Staphylococcus epidermidis ATCC 12228 assessed as growth inhibition after 24 hr by broth microdilution method. It counts as functional. A digest of the protocol: (§1)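 Broth microdilution. Oils prepared as […] in DMSO and diluted in the plates to 3.5–900 µL/mL. Inoculum 5×10^5 cfu/mL, checked by plating on PDA. Incubated aerobically for 24 h at 37 °C (C. albicans at 30 °C). MIC taken as the first well, in ascending order, with no pellet or turbidity. MBC (99.9% kill) from 25 µL subcultured on PDA overnight at 37 °C. Three repeats.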

The subject of data set [2] is Escherichia coli. In words: Antimicrobial activity against Escherichia coli ATCC 8739 assessed as growth inhibition after 24 hr by broth microdilution method. It counts as functional. The gist of the method:
as §1
For orientation: Dilution methods test growth across graded concentrations, often in twofold steps.

In data set [3] the test system is Fusarium graminearum. In words: Induction of growth of Fusarium graminearum after 4 to 12 days. It counts as organism-based. The note with it: in vivo. A digest of the protocol:
(§2)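 Mycelial fragments (6 mm diameter, from 10-day cultures) were seeded on PDA in Petri dishes. Essential oil was added at 450 and 900 µL/mL, and plates were sealed and incubated in the dark at 22 °C. Controls received distilled water instead of oil. Mean diametric colony growth was read at 4, 8 and 12 days. Inhibition % = 100(C − T)/C, where C is the control diameter and T the oil-treated diameter.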

The subject of data set [4] is Rhizoctonia solani. Put plainly: Antifungal activity against Rhizoctonia solani assessed as mycelial growth inhibition after 4 to 12 days. It counts as functional, organism-based. The gist of the method:
(§3)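 Mycelial plugs (6 mm, 10-day-old cultures) inoculated on PDA in Petri dishes; essential oil added at 450 and 900 µL/mL; dishes sealed with Parafilm and held in the dark at 22 °C. Control: PDA plus distilled water. Mean colony diameter measured at 4, 8 and 12 days; inhibition I = 100(C − T)/C. Plates without growth were transferred to plain PDA for 48 h to tell fungistatic from fungicidal.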

Data set [5] has as its system Staphylococcus aureus. Put plainly: Antimicrobial activity against Staphylococcus aureus ATCC 6538 assessed as growth inhibition after 24 hr by broth microdilution method. It counts as functional. A digest of the protocol: as §1
The test system of data set [6] is Candida albicans. In words: Antimicrobial activity against Candida albicans ATCC 14053 assessed as growth inhibition after 24 hr by broth microdilution method. It counts as functional. The gist of the method:
as §1

Data set [7] relates to Fusarium oxysporum f. sp. lycopersici. In words: Antifungal activity against Fusarium oxysporum f. sp. lycopersici assessed as mycelial growth inhibition after 4 to 12 days. It counts as functional, organism-based. The gist of the method:
as §3

The test system of data set [8] is Pseudomonas aeruginosa. In words: Antimicrobial activity against Pseudomonas aeruginosa ATCC 9027 assessed as growth inhibition after 24 hr by broth microdilution method. It counts as functional. The gist of the method:
as §1

The test system of data set [9] is Fusarium culmorum. Put plainly: Antifungal activity against Fusarium culmorum assessed as mycelial growth inhibition after 4 to 12 days. It counts as functional, organism-based. The gist of the method:
as §3

The subject of data set [10] is Botrytis cinerea. Put plainly: Antifungal activity against Botryotinia fuckeliana assessed as mycelial growth inhibition after 4 to 12 days. It counts as functional, organism-based. A digest of the protocol:
as §3

The subject of data set [11] is Fusarium graminearum. In words: Antifungal activity against Fusarium graminearum assessed as mycelial growth inhibition after 4 to 12 days. It counts as functional, organism-based. A digest of the protocol: as §2

The values below come from ChEMBL document CHEMBL3045403, “chemical composition, plant genetic differences, antimicrobial and antifungal activity investigation of the essential oil of Rosmarinus officinalis L” (J Agric Food Chem, 2004).

Calls of active or inactive are those of the source. No cut-off for these calls is given here.

Turning to `C=C1[C@@H]2CC[C@@H](C2)C1(C)C` [(-)-CAMPHENE], the MIC in [1], in [2], in data set [5], in data set [6] and in data set [8] was greater than 900 uL/ml throughout. The Activity result in [3] was “Toxic”. The “growth inhibition (GI)” value in data set [4], in data set [7], in data set [9], in data set [10] and in data set [11] was “inactive” in each case.
In the case of `CC1=CCC2CC1C2(C)C` (stereo not drawn) [ALPHA-PINENE], the MIC in data set [1], in data set [2], in [5], in data set [6] and in data set [8] was greater than 900 uL/ml in each case. For the same compound, in [3], the Activity result was “Toxic”. Further, the “growth inhibition (GI)” value in data set [4], in data set [7], in data set [9], in [10] and in data set [11] was “inactive” each time.
Consider `CC1(C)C2CCC1(C)C(O)C2` (stereo not given) [BORNEOL], for which the MIC in data set [1], in [2], in [5], in data set [6] and in data set [8] was greater than 900 uL/ml in each case. Besides, in data set [3], the Activity result is “Toxic”. Moreover, the “growth inhibition (GI)” value in data set [4], in [7], in data set [9], in data set [10] and in [11] was “inactive” throughout.
On to `CC12CCC(CC1=O)C2(C)C` (stereo not given) [CAMPHOR], for which the MIC in data set [1], in [2], in [5], in data set [6] and in data set [8] was greater than 900 uL/ml throughout. In addition, the Activity entry in [3] is listed as “Toxic”. Further, the “growth inhibition (GI)” value in data set [4], in data set [7], in data set [9], in [10] and in data set [11] was “inactive” in each case.
On to `CC1=CC(=O)[C@@H]2C[C@H]1C2(C)C` [VERBENONE], for which the MIC in [1], in data set [2], in data set [5], in data set [6] and in data set [8] was greater than 900 uL/ml in each case. In addition, the Activity result in data set [3] is given as “Toxic”. The “growth inhibition (GI)” value in data set [4], in [7], in data set [9], in [10] and in data set [11] was “inactive” each time.
